The test system of one test is HCT-116. Nature of the test: Cytotoxicity against human HCT116 cells after 72 hrs by SRB assay. The following applies: HCT-116, 72 h. (In SRB staining, fixed cells bind dye roughly in proportion to their protein.)
Another test concerns MGC-803. The test can be described thus: Cytotoxicity against human MGC803 cells after 72 hrs by SRB assay. Conditions: MGC-803, 72 h.
For a further test, the system named is PC-3. The test can be described thus: Cytotoxicity against human PC3 cells after 72 hrs by SRB assay. Conditions: PC-3, 72 h.
The next test has as its system HL-60. Nature of the test: Cytotoxicity against human HL60 cells after 72 hrs by MTT assay. Conditions: HL-60, 72 h. The test is classed as functional, cell-based. In short, it runs like this:
(§1)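 Cells were checked for viability by Trypan blue counting, then plated at 8000 cells/well and exposed to test solution for 72 h. MTT reagents were then added, followed by a further 10 h incubation. Absorbance was read at 570 nm and IC50 reported in μM. Doxorubicin was the positive control.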

In a further test the test system is SH-SY5Y. The test can be described thus: Cytotoxicity against human SH-SY5Y cells after 72 hrs by SRB assay.
For a further test, the system named is K562. The test can be described thus: Cytotoxicity against human K562 cells after 72 hrs by MTT assay. The following applies: K562, 72 h. The test is classed as functional, cell-based. In short, it runs like this: as §1

Counter-ions that a name gives are not always drawn.

IC50 data for six compounds are collected here from ChEMBL document CHEMBL4145647, “Aniline-Tetramic Acids from the Deep-Sea-Derived Fungus Cladosporium sphaerospermum L3P3 Cultured with the HDAC Inhibitor SAHA” (J Nat Prod, 2018).

One may read the IC50 as the concentration that gives 50% inhibition. A high value points to a need for much substance. In the case of `CC(C)=C1NC(=O)C(=C2C=CC[C@H](C)O2)C1=O`, the IC50 turned out to be 12 µM in the test on HCT-116; 22 µM in the test on MGC-803; 11 µM with PC-3; 6.6 µM in the test on HL-60; 15 µM with SH-SY5Y; 4.5 µM in the test with K562.

As to `CO[C@H](CC(Nc1ccccc1)=C1C(=O)NC(=C(C)C)C1=O)C[C@H](C)O`, the half-inhibitory concentration (IC50) with HCT-116 was 11 µM; in the test on MGC-803, 19 µM; with PC-3, 13 µM; with HL-60 it was 2.8 µM; in the test on SH-SY5Y, 12 µM; in the test with K562, 4.1 µM.

Turning to `CO[C@@H](CC(Nc1ccccc1)=C1C(=O)NC(=C(C)C)C1=O)C[C@H](C)O`, the IC50 in the test with HCT-116, with MGC-803, with PC-3, with HL-60, with SH-SY5Y and in the test with K562 was over 30 µM in each case.

In the case of `CC(C)=C1NC(=O)C(=C(C[C@@H](C[C@H](C)O)Nc2ccccc2)Nc2ccccc2)C1=O`, the IC50 in the test on HCT-116 is over 30 µM; in the test on MGC-803, over 30 µM; in the test on PC-3, over 30 µM; with HL-60, 7.8 µM; with SH-SY5Y, over 30 µM; in the test on K562, 6.8 µM.

`CC(C)=C1NC(=O)C(=C(C[C@H](C[C@H](C)O)Nc2ccccc2)Nc2ccccc2)C1=O`: the half-inhibitory concentration (IC50) with HCT-116 is 14 µM; in the test on MGC-803, over 30 µM; in the test with PC-3, 18 µM; in the test on HL-60 it was 7.5 µM; in the test on SH-SY5Y, over 30 µM; in the test with K562, 5.9 µM.

Consider `COc1cccc2c1C(=O)c1c(O)c3c(c(O)c1C2=O)C[C@@](O)(C(=O)CO)C[C@@H]3O[C@H]1C[C@H](N)[C@H](O)[C@H](C)O1` [DOXORUBICIN HYDROCHLORIDE], for which, in the test with PC-3, inhibition was half-maximal at 1 µM (IC50).
